Compound activity (PubChem)
An excerpt weighted towards active compounds, which were near 1.8% of everything screened.
PABP FP inh: PABP poly(A) RNA binding inhibitors, primary screen, biochemical, fluorescence polarization, uHTS | Polyadenylate-binding protein 1 (Homo sapiens), P11940 | calls only at 35 µM | hit rate 1% among 290,000 | AID 2014, 2009;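 note: calls also rest on retests at 20 µM and on dose response follow-up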
HCV core dimer: inhibitors of HCV core protein dimerization, primary screen, biochemical, TR-FRET, high-throughput; TR-FRET GST/Flag-core106 dimerization, 1536-well; inhibition, % at 5 µM; hit rate 0.33% among 300,000;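 active = inhibition above the mean of all tested compounds plus 3 SD, set per screening campaign, cut at about 45% in these data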
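assay system = GST-tagged and Flag-tagged HCV core protein residues 1-106 | controls = unlabelled core106 and no-GST-core106 wells | incubation = compound-protein-antibody incubation 4 h at 22.5 °C | probe or stimulus = Eu donor and XL665 acceptor anti-tag antibodies | read-out = % inhibition based on acceptor/donor emission ratio | signal = TR-FRET 671 and 617 nm emission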
SUMO HTRF inh: inhibitors of in vitro SUMOylation cascade, primary screen, biochemical, HTRF, uHTS | hit rate 0.36% among 290,000 | HTRF SUMOylation assay, SAE1/SAE2 + UBC9 | AID 2006, 2009 | SUMO-conjugating enzyme UBC9 (Homo sapiens), P63279 | inhibition, % at 35 µM; in the data active = inhibition above about 50%, passing the limit was not always enough; inconclusive = no clear call, values can overlap the other calls
Target sequence (P63279 whole entry, looked up): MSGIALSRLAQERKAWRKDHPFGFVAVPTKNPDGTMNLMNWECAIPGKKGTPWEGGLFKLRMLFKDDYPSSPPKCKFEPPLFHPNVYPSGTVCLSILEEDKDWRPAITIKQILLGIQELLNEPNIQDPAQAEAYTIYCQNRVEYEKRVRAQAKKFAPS
MLLE-PAM2 inh: inhibitors of PABP1 MLLE–PAM2 peptide binding, primary screen, biochemical, fluorescence polarization, FITC-PAM2, GST-MLLE | Polyadenylate-binding protein 1 (Homo sapiens), P11940 | inhibition, % at 20 µM | hit rate 0.36% among 360,000 | AID 588489, 2011; in the data active = inhibition above about 35%, passing the limit was not always enough;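 note: plate controls were DMSO wells with GST-MLLE for no effect and wells lacking GST-MLLE protein for full effect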
eIF4H FP inh: human eIF4H binding inhibitors, primary screen, translation initiation inhibitor project, biochemical, uHTS, fluorescence polarization; eIF4H fluorescence polarization binding assay; inhibition, % at 35 µM; hit rate 0.94% among 290,000;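 note: calls also rest on retests at 20 µM and on dose response follow-up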
eIF4E-4G inh: eIF4E–eIF4G protein interaction inhibitors, primary screen, biochemical, uHTS, TR-FRET, eIF4GI fragment; hit rate 0.37% among 220,000; AID 782, 2007; TR-FRET eIF4E-eIF4GI(517-606) binding, 2 h; Eukaryotic translation initiation factor 4E (Mus musculus) + Eukaryotic translation …; inhibition, % at 21.7 µM;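 active = inhibition above about 30%, limit read from the data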;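 note: 0% = full FRET control wells and 100% = background wells lacking eIF4GI fragment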
An asterisk follows results filed as active; i = inactive; ? = inconclusive; . = not tested or not shown; + = active, no number. Unless noted, the rule behind the calls is not given here.

SMILES	PABP FP inh	HCV core dimer	SUMO HTRF inh	MLLE-PAM2 inh	eIF4H FP inh	eIF4E-4G inh
Nc1ccc2ccc3cccc[n+]3c2c1	?	5	?	i	?	.
O=C1NC(=O)N(c2ccccc2)C(=O)/C1=C\c1ccc([N+](=O)[O-])o1	+	2	27	.	78*	14
c1coc(CN2Cc3ccccc3-n3nncc3C2)c1	.	.	.	2	.	.
CN(C)c1ccc(C=C2C(=O)NC(=S)NC2=O)cc1[N+](=O)[O-]	i	0	-2	40*	15	7
O=c1[nH]c2ccccc2n1C1CCN(C(c2cc3ccccc3o2)c2nnnn2Cc2ccccc2)CC1 (configuration not stated)	.	.	.	-3	.	.
CC(C)N1CC=C(c2c[nH]c3ccccc23)CC1	i	-4	-18	-2	-1	-2
Cn1c(O)c(C=Nc2ccccc2Sc2ccccc2)c(=O)n(C)c1=O	+	-2	-5	2	87	2
CCCCN1C(=O)/C(=C/C=C/c2ccco2)C(=O)NC1=S	+	.	12	-92	72*	17
COc1ccc(N2C(=O)NC(=O)/C(=C\c3ccccc3[N+](=O)[O-])C2=O)cc1	i	-7	-4	36	3	6
C=CC12CN(C)C3C4COC(CC41)C1(C(=O)Nc4ccccc41)C32 (configuration not stated)	.	.	.	-10	.	.
C=C1C(=O)OC2CC3(C)OC3CCC(C)=CC(OC(C)=O)C12 (configuration not stated)	.	.	.	23	.	.
O=c1[nH]c(=O)n(-c2cccc(Cl)c2)c(O)c1/C=N/c1ccccn1	+	-10	11	-33	85*	9
CCN(CC)C(=O)c1ccc2c(c1)C1C=CCC1C(C(=O)O)N2 (configuration not stated)	+	.	29	17	85*	.
O=C1NC(=O)C(=Cc2csc3ccccc23)C(=O)N1	i	15	1	41*	38	7
C=C1C(=O)OC2CC3(C)OC3C3OC3C3=CC(OC3=O)C12 (configuration not stated)	.	.	.	25	.	.
CC(C)c1ccc(-n2c(O)c(/C=N/NC(=O)c3ccccc3O)c(=O)[nH]c2=S)cc1	i	5	66*	-22	15	1
CN1C(=O)NC(=O)/C(=C/c2ccc([N+](=O)[O-])o2)C1=O	+	-2	18	.	?	10
CCc1ccccc1N1C(=O)NC(=O)/C(=C\c2cc(C)n(C)c2C)C1=O	?	0	-8	-4	66*	3
Nc1ccc(Sc2ccc(N)cc2)cc1	.	.	.	6	.	.
COc1ccc2[nH]c(C)c(CCNCc3cc(OC)c(OC)c(OC)c3)c2c1	+	-1	-1	-3	94*	0
O=C(N/N=C/c1c(O)n(Cc2ccco2)c(=O)[nH]c1=O)c1ccccc1O	i	1	.	-57	53*	-1
CCOC(=O)CNC(=O)N1Cc2cc(N3CCOCC3)ccc2-n2nncc2C1	.	.	.	-1	.	.
Cc1ccc(-c2nn(Cc3ccccc3)cc2C(=O)O)cc1	i	-2	11	5	-6	96*
CCCCn1c(NC(=O)c2ccc(Br)o2)c(C(=O)OCC)c2nc3ccccc3nc21	i	-1	100*	-26	-5	7
c1ccc(C2(NC3=NCCO3)CCCCC2)cc1	.	.	.	-10	.	.
SMILES	PABP FP inh	HCV core dimer	SUMO HTRF inh	MLLE-PAM2 inh	eIF4H FP inh	eIF4E-4G inh
Cc1ccc(N2C(=O)NC(=O)/C(=C/c3ccoc3)C2=O)cc1	?	.	56*	-84	?	35*
CN(C)P(=O)(CCl)Nc1ccccc1 (configuration not stated)	+	-6	-12	10	96*	3
S=C(NCCc1ccccc1)N1Cc2cc(N3CCCCC3)ccc2-n2nncc2C1	.	.	.	-138	.	.
Cc1ccc(-n2c(O)c(C=Nc3ccc(S(=O)(=O)N(C)C)cc3)c(=O)[nH]c2=O)cc1	+	0	19	-3	?	3
Cc1cc(/C=C2\C(=O)NC(=O)N(c3ccccc3F)C2=O)c(C)n1-c1cc(C(=O)O)cc(C(=O)O)c1	+	-11	5	16	65	.
CN(C)[C@@H]1C(=O)C(C(N)=O)=C(O)[C@@]2(O)C(=O)C3=C(O)c4c(O)ccc(Cl)c4[C@@](C)(O)C3C[C@@H]12 (some centres not stated)	i	.	28	8	64	3
Cc1ccc2c(c1Cl)NC(C(=O)O)C1CC(Sc3ccccc3[N+](=O)[O-])C(Cl)C21 (configuration not stated)	+	66*	32	22	87*	21
O=C(O)c1cccc2c1NC(c1cccc([N+](=O)[O-])c1)C1CC(Sc3ccccc3[N+](=O)[O-])C(Cl)C21 (configuration not stated)	i	.	.	12	82*	35*
N#C/C(=C(/O)c1ccc(S(=O)(=O)N(CCCl)CCCl)cc1)c1nc2ccccc2[nH]1	i	5	53*	-6	-1	4
O=C(NCC1=C(c2ccc3ccccc3c2)C[C@@H]2CC[C@H]1N2Cc1ccco1)c1ccc([N+](=O)[O-])cc1	.	.	.	4	.	.
Cc1ccnc(-n2c(C)nc3ccccc3c2=O)c1	i	4	22	-8	-3	0
CN(C)C1C(=O)C(C(N)=O)=C(O)C2(O)C(=O)C3=C(O)c4c(O)cccc4C(C)(O)C3CC12 (configuration not stated)	+	0	25	0	81*	.
Cc1cc(C=C2C(=O)NC(=S)NC2=O)c(C)n1-c1ccc2c(c1)OCO2	+	21	79*	-57	92	2
CSCCC(c1nnnn1C(C)(C)C)N1CCC2(CC1)C(=O)NCN2c1ccccc1 (configuration not stated)	.	.	.	-7	.	.
N#Cc1ccc(NC(=S)N2Cc3ccccc3-n3nncc3C2)cc1	.	.	.	-89	.	.
C=CCN1C(=O)/C(=C/c2cc(C)n(-c3ccccn3)c2C)C(=O)NC1=S	+	2	10	-14	?	0
O=c1[nH]c(=O)n(CCC2=CCCCC2)c(O)c1/C=N/Nc1ccccc1	i	-5	-5	-12	2	14
O=c1[nH]c(=O)n(-c2cccc3ccccc23)c(O)c1/C=N/N1CCCCC1c1cccnc1 (configuration not stated)	+	-10	4	-122	89*	2
